The source of these data is PMC3669666 (Biochemistry, 2013).

Test [1] concerns the target chimeric frog AHR1β containing the mouse LBD (Xenopus laevis, UniProt P30561+Q4QY30). Description: Transactivation. The test is classed as cell-based. In a few lines: (§1)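 Same COS-7 co-transfection: AHR construct, X. laevis ARNT1, pGudLuc6.1 firefly reporter and pRL-TK control, total DNA 300 ng, triplicate wells. Graded FICZ (0.5% DMSO vehicle) was added 5 hours post-transfection. Cells were lysed 3 hours after dosing for dual luciferase. Firefly/Renilla ratio, minus vehicle, was normalized to each AHR's maximum. EC50 came from non-linear regression with background 0 and maximum 1; 3-4 replicates.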

The target of test [2] is X. laevis AHR1β (Xenopus laevis, UniProt Q4QY30). Kind of test: Transactivation. The class given is cell-based. In a few lines:
as §1

In test [3] the target is frog AHR1β A370S mutant (Xenopus laevis, UniProt Q4QY30, A370S). Description: Transactivation. The class given is cell-based.
For test [4], the target named is frog AHR1β A354S mutant (Xenopus laevis, UniProt Q4QY30, A354S). Kind of test: Transactivation. The test is classed as cell-based. The method in brief: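 COS-7 cells (DMEM, 10% FBS, 37°, 5% CO2) were seeded at 30,000/well. After 24 h, triplicate wells were co-transfected with 50 ng AHR plasmid, 50 ng X. laevis ARNT1, 20 ng pGudLuc6.1 (mouse CYP1A1 enhancer, four XREs) and 3 ng pRL-TK, totalling 300 ng. Five hours later, cells received 0.5% DMSO or graded FICZ. Firefly/Renilla luciferase was read at 3 h, vehicle-subtracted and normalized to maximum. EC50 came from nonlinear regression (bottom 0, top 1). n=3-4.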

The target of test [5] is T1, frog AHR1β N325S mutant (Xenopus laevis, UniProt Q4QY30, N325S). Kind of test: Transactivation. The class given is cell-based.
For test [6], the system named is AHR1β. As to conditions: AHR1β vs mouse AHR; cited from earlier work.
The subject of test [7] is AHR from the common tern. As to conditions: common tern AHR vs chicken AHR; cited from earlier work.
For test [8], the target named is frog AHR1β KHSR mutant (R345K, D346H, T347S, G348R) (Xenopus laevis, UniProt Q4QY30, D346H/G348R/R345K/T347S). Kind of test: Transactivation. The test is classed as cell-based.
In test [9] the target is frog AHR1β S294Q mutant (Xenopus laevis, UniProt Q4QY30, S294Q). Description: Transactivation. The test is classed as cell-based. In a few lines:
(§2)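 COS-7 cells in DMEM with 10% FBS (37°, 5% CO₂), 30,000/well, transfected 24 hours later in triplicate wells. Each well received 50 ng AHR construct, 50 ng X. laevis ARNT1, 20 ng pGudLuc6.1 (CYP1A1 enhancer, four XREs) and 3 ng pRL-TK, with empty vector to 300 ng. After 5 hours, graded TCDD was added (0.5% DMSO), and cells were lysed 18 hours later. EC50 came from regression of fractional firefly/Renilla response (vehicle-subtracted, max=1); n=3-4.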

Test [10] concerns the target frog AHR1β T256A/S263P mutant (Xenopus laevis, UniProt Q4QY30, S263P/T256A). Description: Transactivation. The test is classed as cell-based. In a few lines:
as §2

Test [11] deals with T2, frog AHR1β A354S/N325S mutant (Xenopus laevis, UniProt Q4QY30, A354S/N325S). Kind of test: Transactivation. The test is classed as cell-based.
For test [12], the system named is frog AHR1β. Kind of test: Velocity sedimentation analysis of [3H]TCDD binding. Further details: species or system Xenopus laevis. Particulars: 2 nM [3H]TCDD, 18 hr at 4° C, sucrose gradients. In a few lines: (§3)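 They were incubated 18 hr at 4 °C with 2 nM [3H]TCDD, then run on sucrose gradients in a vertical rotor. Peak-fraction dpm minus unprogrammed-lysate dpm gave specific binding, expressed relative to wild-type AHR1β. AHR input was checked by western blot. Three replicates.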

The target in test [13] is T2, frog AHR1β A354S/N325S mutant. Described as above. Particulars: 2 nM [3H]TCDD, 18 hr at 4° C, sucrose gradients. The method in brief: as §3
Test [14] deals with AHR1α. As to conditions: AHR1α vs mouse AHR; cited from earlier work.
Test [15] concerns the target frog AHR1β S263P mutant (Xenopus laevis, UniProt Q4QY30, S263P). Description: Transactivation. The test is classed as cell-based. The method in brief:
as §2

In test [16] the target is frog AHR1β T256A mutant (Xenopus laevis, UniProt Q4QY30, T256A). Description: Transactivation. The test is classed as cell-based. In a few lines:
as §2

Test [17] concerns the target mouse AHR^b-1 (Mus musculus, UniProt P30561). Description: Transactivation. The test is classed as cell-based.
Test [18] addresses T1, frog AHR1β N325S mutant. Kind of test: Velocity sedimentation analysis of [3H]TCDD binding. As to conditions: 2 nM [3H]TCDD, 18 hr at 4° C, sucrose gradients.
For test [19], the system named is mouse AHR S359A. Particulars: S359A in mouse AHR vs wild type; cited from earlier work.
The target in test [20] is frog AHR1β S371T mutant (Xenopus laevis, UniProt Q4QY30, S371T). Kind of test: Transactivation. The class given is cell-based. The method in brief:
as §2

Test [21] concerns chimeric AHR (frog AHR1β with mouse LBD). Kind of test: Velocity sedimentation analysis of [3H]TCDD binding. Further details: species or system Xenopus laevis / mouse. Particulars: 2 nM [3H]TCDD, 18 hr at 4° C, sucrose gradients. The method in brief:
as §3

Structures are written as SMILES. Several values for one entry are separate records, joined by “and”; a condition that tells them apart may be missing. Equal entries are not always repeated. Where two headings read alike, the source gives them in different places.

Consider `O=Cc1c2[nH]c3ccccc3c2cc2[nH]c3ccccc3c12` [FICZ, 6-formylindolo[3,2b]carbazole], for which, in test [1] (chimera vs AHR1β, 3 hr), the “fold more responsive to FICZ than AHR1β” value was 2.7 fold. Also, the EC50 – broadly, the concentration that produces a half-maximal response – came to 0.03 ± 0.01 nM in test [1] (read-out: EC50 for reporter gene induction, FICZ, (3 hr), COS-7 cells, chimera); 0.08 nM in test [2] (read-out: EC50 for reporter gene induction, FICZ, (3 hr), COS-7 cells, AHR1β); 0.04 nM in [3] (read-out: EC50 for reporter gene induction, FICZ, (3 hr), COS-7 cells, A370S); 0.04 nM in test [4] (read-out: EC50 for reporter gene induction, FICZ, (3 hr), COS-7 cells, A354S); 0.07 nM in test [5] (read-out: EC50 for reporter gene induction, FICZ, (3 hr), COS-7 cells, N325S). The “fold increase in FICZ responsiveness” value in test [3] (A370S vs AHR1β, 3 hr) is “about 2 fold”; in test [5] (N325S vs AHR1β, 3 hr) it was “about 2 fold”. Besides, in test [4] (A354S, 3 hr), the “FICZ responsiveness (in words)” value is “restored responsiveness to a level comparable to the chimera”.
On to `Clc1cc2c(cc1Cl)Oc1cc(Cl)c(Cl)cc1O2` [TCDD, 2,3,7,8-tetrachlorodibenzo-p-dioxin], for which the “fold lower TCDD affinity than mouse AHR” value in test [6] and in test [14] was “more than 25 fold” throughout. The “fold lower TCDD affinity than AHR from chicken” value in [7] is 7 fold. Also, the EC50 is 23 nM in test [8]; 25.9 ± 1.1 nM in test [9]; 20.6 ± 8 nM in test [10]; 18.6 ± 4.7 nM in test [2]; 0.8 nM and 0.82 nM in [11] (EC50 for reporter gene induction, TCDD, (24 hr), COS-7 cells, A354S/N325S); 23.7 ± 8.8 nM in test [15]. Also, the EC50 in test [16] came out at 23.1 nM; in test [17], 0.5 ± 0.16 nM; in test [3] it was 1 ± 0.4 nM; in test [4], 1.2 ± 0.4 nM; in [5], 5.7 ± 1.6 nM; in test [20], 13.5 ± 3.3 nM. In addition, the “fold greater TCDD responsiveness relative to AHR1β” value is around 23 fold in [11] (N325S/A354S vs wild type AHR1β) and 18.6 fold in test [3] (A370S vs wild type AHR1β). Also, the “TCDD binding (in words)” value in test [12] is reported as “barely detectable”; in test [13], “approaching that of the chimera”; in test [18], “greater TCDD binding than either A354S or A370S”; in test [21], “greatest TCDD binding”. Also, in [19], the “reduction of TCDD binding” value was 40%. The “fold greater TCDD responsiveness (EC50 decline) relative to AHR1β” value in test [5] (N325S vs wild type AHR1β) was 3 fold and 3.2 fold.
